Assay outcomes (PubChem BioAssay)
Most compounds without a hit are left out; they make up all but 1.4% or so of the library.
PAD4 inh: inhibitors of human PAD4; Q9UM07; recombinant PAD4, RCA probe fluorescence polarization; inhibition, % at 6.36 µM; 0.41% of 330,000 active; AID 485272;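 active means percent inhibition above a cutoff equal to the mean of all tested compounds plus 3 SD, cut at about 15% in these data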;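 further: 0% = PAD4 with RCA probe and DMSO and 100% = probe without PAD4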
Target sequence (Q9UM07 whole entry, looked up): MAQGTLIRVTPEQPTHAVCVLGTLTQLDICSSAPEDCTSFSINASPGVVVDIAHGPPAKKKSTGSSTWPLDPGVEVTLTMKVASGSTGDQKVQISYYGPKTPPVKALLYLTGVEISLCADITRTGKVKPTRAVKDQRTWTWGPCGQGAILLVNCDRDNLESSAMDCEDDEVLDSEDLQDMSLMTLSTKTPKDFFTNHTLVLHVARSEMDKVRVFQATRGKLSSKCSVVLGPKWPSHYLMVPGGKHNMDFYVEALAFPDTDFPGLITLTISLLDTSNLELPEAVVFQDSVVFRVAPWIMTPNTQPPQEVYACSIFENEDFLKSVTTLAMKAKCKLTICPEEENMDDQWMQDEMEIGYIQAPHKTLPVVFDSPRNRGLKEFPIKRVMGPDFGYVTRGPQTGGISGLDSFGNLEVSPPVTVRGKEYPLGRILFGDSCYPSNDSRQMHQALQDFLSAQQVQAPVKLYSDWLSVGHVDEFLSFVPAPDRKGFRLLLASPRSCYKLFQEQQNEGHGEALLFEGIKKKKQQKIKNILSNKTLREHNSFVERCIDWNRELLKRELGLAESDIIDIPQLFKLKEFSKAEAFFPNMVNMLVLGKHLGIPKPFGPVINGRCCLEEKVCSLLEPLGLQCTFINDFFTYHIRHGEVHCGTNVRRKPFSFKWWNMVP
TDP2 inh: TDP2 (human) inhibition, absorbance primary screen; O95551; recombinant TDP2, T5PNP hydrolysis, p-nitrophenol absorbance 415 nm; inhibition, % at 12.8 µM; 0.34% of 370,000 active; AID 720702;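 active means inhibition above the mean of all tested compounds plus 3 SD, set per campaign, cut at about 25% in these data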;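 further: 0% = DMSO with enzyme and 100% = buffer with substrate but no TDP2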
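Assay system: Recombinant human TDP2 | Quantity: 120 nM TDP2 per well | Incubation: 2 h at 37 °C | Signal: Epi absorbance | Evaluation: Percent inhibition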
Fh CTSL1 inh: cathepsin L1 inhibition, PFM18AAP counter-screen; recombinant F. hepatica cathepsin L1, Z-Leu-Arg-MCA fluorescence; inhibition, % at 5.96 µM; 0.49% of 300,000 active;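 active means inhibition above the mean of all tested compounds plus 3 SD, set per screening campaign, cut at about 17% in these data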;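 further: 0% = plate median of test compound wells and 100% = 1 µM Z-Phe-Ala-diazomethylketone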
GSTO1 inh: blocks human GSTO1 in RBBP9 counter-screen. 1.1% of 300,000 active. inhibition, % at 5.96 µM. recombinant GSTO1, activity-based probe fluorescence polarization. P78417;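 active means inhibition above the campaign mean inhibition plus 3 SD, cut at about 35% in these data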;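 further: 0% = GSTO1-1 with DMSO and 100% = wells lacking GSTO1-1 enzyme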
GSTO1 inh conf: confirmation of human GSTO1 inhibitors; 54% of 2,400 active; shares compounds with GSTO1 inh; recombinant GSTO1, probe fluorescence polarization; inhibition, % at 5.96 µM; AID 2176;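 active means inhibition above the primary screen's cutoff, its mean inhibition plus 3 SD, cut at about 35% in these data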;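 further: loss of polarization as inhibitors block binding of rhodamine sulfonate ester activity probe; 0% = GSTO1 with DMSO and 100% = wells lacking GSTO1 enzyme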
An asterisk follows results filed as active; · = not tested or not shown.

SMILES	PAD4 inh	TDP2 inh	Fh CTSL1 inh	GSTO1 inh	GSTO1 inh conf
Clc1ccc([C@H]2OC[C@@]3(CNC4CCCCC4)CS[C@H](c4ccc(Cl)cc4)N23)cc1	·	-2	·	·	·
CC1(C(=O)NC2CCCCC2)CCC(=O)N1Cc1cccnc1 (stereo unspecified)	1	-4	0	52*	5
Cc1ccc(SC/C(O)=C(\C#N)c2nc3ccccc3s2)cc1	-2	7	2	49*	48*
COc1cc(OC)cc(C2C(C#N)=C(N)Oc3n[nH]c(-c4cccnc4)c32)c1 (stereo unspecified)	9	7	3	13	·
COC(=O)CCC(=O)OC1(C)C(=O)C2=CN(CC(C)C)C(c3ccc(OC)cc3)=CC2=C(Br)C1=O (stereo unspecified)	-6	·	-1	59*	53*
O=c1c(-c2ccc([N+](=O)[O-])cc2)coc2c(O)c(O)ccc12	3	-10	0	53*	25
Cn1c2ccccc2c(=O)c2c(=O)n(Cc3cccc4ccccc34)cnc21	·	-7	·	·	·
Oc1ccc(N=Nc2cccc(Cl)c2)cc1C=Nc1ccc(N2CCOCC2)cc1	·	-1	·	·	·
Cc1nnc(SCCC(=O)Nc2ccc(Cl)cc2)o1	-1	2	-2	6	·
Cc1ccc(S(=O)(=O)CCC(=O)N(CCCN2CCOCC2)c2nc3ccccc3s2)cc1	-2	0	8	-3	·
COC(=O)C[C@H]1CC[C@@H]2[C@H](COc3ccc(NC(=O)c4cccc(Cl)c4)cc3C(=O)N2C)O1	·	8	·	·	·
NS(=O)(=O)c1ccc2nc(NC(=O)c3ccc4c(c3)OCCO4)sc2c1	-2	19	0	42*	-1
Cc1cc([N+](=O)[O-])cc2c1NCC1CC=CC21 (stereo unspecified)	2	-8	-1	1	·
COc1ccc(C2CC(=O)N(C)c3ccccc3S2)cc1 (stereo unspecified)	1	-3	0	47*	2
CCOC(=O)N1C2CCC(C2)N1C(=O)OCC	·	8	·	·	·
Cc1cc(C)cc(C(=O)OCCN2CCN(C3CN(Cc4cn(Cc5ccccc5F)nn4)S(=O)(=O)C3)CC2)c1 (stereo unspecified)	·	-9	·	·	·
Cc1ccc(Sc2ccc(NC(=O)CCl)cc2)c(C)c1	3	6	1	78*	89*
CCCCN1C(=O)N2Cc3ccccc3C2CS1(=O)=O (stereo unspecified)	·	-5	·	·	·
CCc1ccc[n+](-c2nc3ccccc3nc2C(=C=[N-])C#N)c1	-12	2	3	53*	42*
CN(C(=O)c1ccc(NC(=O)Cc2cccc([N+](=O)[O-])c2)cc1)C1CCCC1	-2	-5	·	·	·
COC(=O)C1=C(C)N(CC2CCCO2)C(=O)/C1=C\c1ccc(O)cc1 (stereo unspecified)	-4	-1	-1	43*	1
COC(=O)c1cn(-c2ccc3c(c2)[C@]2(CC(=O)N(C)C2c2ccccc2)C(=O)N3CC(C)C)nn1 (stereo partly specified)	·	-5	·	·	·
Cc1cc(C)c[n+](-c2nc3ccccc3nc2C(=C=[N-])C#N)c1	1	0	0	45*	29
O=C(NCc1ccccn1)c1ccc2c(c1)N(Cc1ccccc1)CCS2	1	3	3	6	·
O=C(/C=C/c1ccoc1)c1ccccc1O	-1	-4	-2	1	·
SMILES	PAD4 inh	TDP2 inh	Fh CTSL1 inh	GSTO1 inh	GSTO1 inh conf
Cc1ccc(C(=O)N/N=c2\oc3ccccc3cc2C(N)=O)cc1	0	-13	6	-3	·
Cc1cc(-c2cc(NC(=O)Cc3c(C)[nH]c4ccccc34)ccc2Nc2cccnc2)ccc1F	·	8	·	·	·
N#CCSc1nnc(-c2sc3ccccc3c2Cl)o1	-5	-9	1	40*	33
CC[n+]1ccc(C[n+]2ccccc2)c2ccccc21	-8	10	10	49*	7
Cc1oc2c(c1C(=O)NCc1cccnc1)C(=O)c1ccccc1C2=O	10	·	31*	60*	48*
N#C/C(=C(/O)CSc1ccccn1)c1nc2ccccc2s1	-44	-5	11	20	·
Cc1ccc(C(=O)N/C(=C\c2ccc(-c3ccccc3[N+](=O)[O-])o2)C(=O)NCCCN(C)C)cc1	-11	18	3	44*	7
NC1=C(Cl)C(=O)c2ccccc2C1=O	·	19	·	·	·
CNc1ccc(Br)cc(C(=O)/C=C/c2cc(OC)ccc2OC)c1=O	-1	-2	-2	40*	13
